Calls of active or inactive are those of the source. The calls are words filed in the database; no cut-off is given here. Bounds are passed on as bounds.

One experiment deals with A549. As to the kind of experiment: Antiproliferative activity against human A549 cells assessed as reduction in cell growth measured after 48 hrs by MTT assay. Particulars: A549, 48 h. It is filed as functional, cell-based. A digest of the protocol: (§1)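 Cells grown at 37 °C in 5% CO2. MCF-7, A549 and HT-29 cells were kept in RPMI 1640 with 10% FBS and pen/strep. HepG2, A375, NRK-49F and LX-2 cells were kept in high-glucose DMEM with 10% FBS and pen/strep. HLF-1 cells were kept in DMEM/F-12 (1:1) with 10% FBS. Cells seeded for exponential growth, exposed to a concentration range for 48 h, then MTT added for 4 h at 37 °C. Formazan dissolved in DMSO, absorbance read at 490 nm, IC50 fitted.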

Another experiment concerns HT-29. Nature of the experiment: Antiproliferative activity against human HT-29 cells assessed as reduction in cell growth measured after 48 hrs by MTT assay. The format is functional, cell-based. Particulars: HT-29, 48 h. A digest of the protocol: as §1
(Tetrazolium dyes change colour on reduction, which living cells bring about.)

A further experiment deals with HepG2. Nature of the experiment: Antiproliferative activity against human HepG2 cells assessed as reduction in cell growth measured after 48 hrs by MTT assay. The note with it: HepG2, 48 h. The format is functional, cell-based. A digest of the protocol:
as §1

For experiment [1], the system named is A-375. As to the kind of experiment: Antiproliferative activity against human A375 cells assessed as reduction in cell growth measured after 48 hrs by MTT assay. It is filed as functional, cell-based. Particulars: A-375, 48 h. The method in brief:
as §1

For another experiment, the system named is MCF7. Nature of the experiment: Antiproliferative activity against human MCF7 cells assessed as reduction in cell growth measured after 48 hrs by MTT assay. The format is functional, cell-based. The note with it: MCF7, 48 h. A digest of the protocol: as §1
The subject of experiment [2] is A-375. As to the kind of experiment: Induction of apoptosis in human A375 cells at 10 uM measured after 24 hrs by Annexin V-FITC/propidium iodide staining based fluorescence microscopic analysis. The format is functional, cell-based.
Experiment [3] can be described thus: Antifibrotic activity against human LX2 cells assessed as reduction in cell growth measured after 48 hrs by MTT assay. It is filed as functional, cell-based. The note with it: LX-2, 48 h. The method in brief: as §1
Experiment [4] is described as follows: Antifibrotic activity against human HLF1 cells assessed as reduction in cell growth measured after 48 hrs by MTT assay. The note with it: HLF1, 48 h. It is filed as functional, cell-based. A digest of the protocol:
as §1

The test system of another experiment is NRK-49F. Nature of the experiment: Antifibrotic activity against rat NRK-49F cells assessed as reduction in cell growth measured after 48 hrs by MTT assay. It is filed as functional, cell-based. A digest of the protocol:
as §1

The next experiment concerns L02. As to the kind of experiment: Cytotoxicity against human LO2 cells assessed as reduction in cell growth measured after 24 hrs by MTT assay. Particulars: L02, 24 h. The format is cell-based.
The target of experiment [5] is T1, Bromodomain-containing protein 4 (Homo sapiens, UniProt O60885). As to the kind of experiment: Inhibition of biotinylated H4 K5,8,12,16Ac peptide binding to GST-tagged BRD4 bromodomain1 (unknown origin) measured after 60 mins by AlphaScreen assay. In general terms: Alpha assays give light when donor and acceptor beads are brought close together.
For experiment [6], the target named is T1, Bromodomain-containing protein 4. Nature of the experiment: Inhibition of biotinylated H4 K5,8,12,16Ac peptide binding to GST-tagged BRD4 bromodomain2 (unknown origin) at 100 uM measured after 60 mins by AlphaScreen assay relative to control. A digest of the protocol:
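AlphaScreen proximity assay measuring binding of the tetra-acetylated (K5,8,12,16Ac) biotinylated histone H4 peptide to recombinant BRD4 BD1 or BD2. Buffer was 50 mM HEPES with BSA, at 1% DMSO in the 10X compound dilutions. Compound, bromodomain, peptide and histidine-conjugated acceptor beads were incubated 60 min at room temperature. Streptavidin donor beads were then added for 30 min in the dark, and the endpoint Alpha signal read. Inhibition taken at 100 µM, mean of three independent experiments.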

Experiment [7] has the same target. As to the kind of experiment: Inhibition of BRD4 in human A375 cells assessed as reduction in c-MYC protein expression measured after 24 hrs by Western blot analysis. The format is cell-based. The method in brief: (§2)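 Cells (2.5 × 10^5 per well; A375 for c-Myc, HLF-1 for collagen I) were treated for 24 h and lysed on ice. Lysate was clarified at 12,000g for 15 min at 4 °C and protein measured by BCA. 20–40 µg was run on SDS-PAGE and blotted to PVDF, then blocked in 5% milk. Primary antibodies (c-Myc or collagen I, β-actin loading control) overnight, secondary antibody 1 h, fluorescent detection.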

A short description of experiment [8]: Selectivity index, ratio of IC50 for cytotoxicity against human LO2 cells to IC50 for antifibrotic activity against human LX2 cells.
The target in experiment [9] is T1, Bromodomain-containing protein 4. As to the kind of experiment: Inhibition of BRD4 in human HLF1 cells assessed as reduction in collagen-1 protein expression measured after 24 hrs by Western blot analysis. It is filed as cell-based. The method in brief: as §2
On the technique in general: A western blot detects proteins with antibodies after separation by electrophoresis.

Experiment [10] has the same target. Nature of the experiment: Inhibition of BRD4 in human HLF1 cells assessed as reduction in collagen-1 mRNA expression at 1 uM measured after 24 hrs by RT-PCR analysis. The format is cell-based. The method in brief: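 HLF-1 cells (2.5 × 10^5 per well) were treated for 24 h. Total RNA was extracted, reverse-transcribed to cDNA, and collagen I transcript measured by quantitative RT-PCR.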

By IC50 is commonly meant the midpoint of a concentration-inhibition curve. As for `COc1cc(OC)c2c(=O)[nH]c(-c3cc(C)c(OCCO)c(C)c3)nc2c1` [APABETALONE], the IC50 with A549 is 53.1 µM; in the experiment on HT-29, 236 µM; in the experiment with HepG2 it was 103 µM; with A-375 [1], 241 µM; with MCF7, over 300 µM; in [3], 79.7 µM. For the same molecule, the IC50 in experiment [4] is 52 µM; with NRK-49F, 42 µM; with L02, over 100 µM. The result with A-375 [2] was inactive.

On to `Cc1sc2c(c1C)C(c1ccc(Cl)cc1)=N[C@@H](CC(=O)OC(C)(C)C)c1nnc(C)n1-2`, for which the IC50 in the experiment with A549 came out at 13.1 µM; with HT-29, 19.6 µM; in the experiment with HepG2, 11.3 µM; in the experiment with A-375 [1] it was 7.5 µM; in the experiment on MCF7, 38 µM; in experiment [3], 28.6 µM. Besides, the IC50 in [4] turned out to be 20.4 µM; with NRK-49F, 21.1 µM; in the experiment on L02 it was 54.2 µM. Moreover, the outcome with A-375 [2] was Active.

Broadly, the inhibition is the relative decrease from the control value, in per cent. Regarding `Cc1noc(C)c1Cn1c(=O)nc(-c2ccc(Cl)c(Cl)c2)c2c3c(sc21)CC(C(C)(C)C)CC3` (stereo unspecified), the IC50 was 0.56 µM in [5]; 24.5 µM in the experiment on A549; 19.4 µM in the experiment with HT-29; 14.5 µM in the experiment with HepG2; 4.9 µM in the experiment on A-375 [1]; 16.6 µM in the experiment with MCF7. In addition, the half-maximal inhibitory concentration (IC50) in experiment [3] is 9.1 µM; in experiment [4], 13.6 µM; with NRK-49F, 16 µM; in the experiment with L02 it was 33.2 µM. Also, the results for the inhibition in [6], in experiment [7] and in experiment [9] were 29.9%, “Dose-dependent effect” and “Dose-dependent effect”, respectively. In addition, the outcome in the experiment with A-375 [2] was Active. For the same molecule, the “Ratio IC50” value in [8] turned out to be 3.6. Also, the inhibition result in experiment [10] is “Active”.

For the origin of these results see ChEMBL document CHEMBL4392838, “Binding pocket-based design, synthesis and biological evaluation of novel selective BRD4-BD1 inhibitors” (Bioorg Med Chem, 2019).
